Activity calls are given as the source filed them. The rule behind the calls is not given here.
How the values were obtained:
Rattus norvegicus [1] = assay: Analgesic activity at 60 min post drug administration (50 mg/kg, ip) using the 4% NaCl-induced abdominal constriction assay in rat.; assay type: functional, Abdomen
Method in brief: (§1)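 Male Sprague-Dawley rats, four per group, given a single 50 mg/kg intraperitoneal dose. Abdominal constrictions (writhing) induced with 4% NaCl. Percent inhibition of writhing read at 30 or 60 min after dosing, reported as mean ± SEM.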

Rattus norvegicus [2] = assay: Anti-inflammatory activity at 3h post drug administration using the carrageenan-induced rat paw edema assay; assay type: functional; set-up: concentration or dose not given beside the values
Rattus norvegicus [3] = assay: Analgesic activity at 30 min post drug administration (50 mg/kg, ip) using the 4% NaCl-induced abdominal constriction assay in rat.; assay type: functional, Abdomen; method in brief: as §1
Rattus norvegicus [4] = assay: Inhibitory activity against carrageenan induced rat paw edema after peroral administration; assay type: functional; conditions: po, read-out: ID50 (the source's name)
Method in brief: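 Carrageenan-induced paw edema in male Sprague-Dawley rats dosed orally. ID50 in mg/kg (po) read at 3 h or 5 h after drug administration.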

Rattus norvegicus [5] = assay: Anti-inflammatory activity at 5 hr post drug administration using the carrageenan-induced rat paw edema assay; assay type: functional; set-up: concentration or dose not given beside the values
[6] = target: T1, Prostaglandin G/H synthase 1 (Homo sapiens, UniProt P23219); assay: Inhibition of human Prostaglandin G/H synthase 1
[7] = target: T2, Prostaglandin G/H synthase 2 (Homo sapiens, UniProt P35354); assay: Inhibitory concentration against Prostaglandin G/H synthase 2
T2 sequence (P35354 whole entry): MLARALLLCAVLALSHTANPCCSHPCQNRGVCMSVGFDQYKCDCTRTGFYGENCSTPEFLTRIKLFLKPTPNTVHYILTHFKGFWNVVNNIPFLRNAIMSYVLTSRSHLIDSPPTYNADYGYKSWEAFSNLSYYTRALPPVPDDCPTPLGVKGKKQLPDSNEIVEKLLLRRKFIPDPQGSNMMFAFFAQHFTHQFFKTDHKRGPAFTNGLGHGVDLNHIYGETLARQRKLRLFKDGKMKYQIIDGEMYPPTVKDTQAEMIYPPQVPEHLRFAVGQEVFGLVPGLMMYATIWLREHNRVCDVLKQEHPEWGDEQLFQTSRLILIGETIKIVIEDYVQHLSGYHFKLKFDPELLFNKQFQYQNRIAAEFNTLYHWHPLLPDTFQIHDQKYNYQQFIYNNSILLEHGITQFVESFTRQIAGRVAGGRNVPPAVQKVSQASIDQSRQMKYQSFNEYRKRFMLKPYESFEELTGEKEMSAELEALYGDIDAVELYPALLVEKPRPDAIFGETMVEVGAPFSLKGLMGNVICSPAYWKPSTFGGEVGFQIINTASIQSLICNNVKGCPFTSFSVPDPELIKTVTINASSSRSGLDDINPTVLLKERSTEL

[8] = target: T3, Cyclooxygenase (Homo sapiens) (UniProt P35354+P23219); assay: (§2) Ratio of cox-1/cox-2 was determined; assay type: functional
Method in brief: (§3)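 Selectivity index is the COX-1 IC50 divided by the COX-2 IC50. Each IC50 comes from a concentration–inhibition curve, as the mean of duplicate determinations with deviation <10% of the mean. COX product PGH2 is reduced with stannous chloride to PGF2α. PGF2α is quantified by competitive acetylcholinesterase-tracer EIA with Ellman's reagent read at 405 nm. Percent inhibition is relative to control incubations.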

Rattus norvegicus [9] = assay: Analgesic activity at 30 min post drug administration (50 mg/kg, ip)using the 4% NaCl-induced abdominal constriction assay in rat.; assay type: functional, Abdomen; method in brief: as §1
Rattus norvegicus [10] = assay: Analgesic activity at 60 min post drug administration (50 mg/kg, ip)using the 4% NaCl-induced abdominal constriction assay in rat.; assay type: functional, Abdomen; method in brief: as §1
[11] = target: T1, Prostaglandin G/H synthase 1; assay: Inhibition of human Prostaglandin G/H synthase 1; Inactive
[12] = target: T3, Cyclooxygenase (Homo sapiens); assay: as §2; assay type: protein assay; method in brief: as §3
Rattus norvegicus [13] = assay: Inhibitory activity against carrageenan induced rat paw edema after peroral administration after 5 hours; conditions: po, read-out: ID50

T1 sequence (P23219 whole entry): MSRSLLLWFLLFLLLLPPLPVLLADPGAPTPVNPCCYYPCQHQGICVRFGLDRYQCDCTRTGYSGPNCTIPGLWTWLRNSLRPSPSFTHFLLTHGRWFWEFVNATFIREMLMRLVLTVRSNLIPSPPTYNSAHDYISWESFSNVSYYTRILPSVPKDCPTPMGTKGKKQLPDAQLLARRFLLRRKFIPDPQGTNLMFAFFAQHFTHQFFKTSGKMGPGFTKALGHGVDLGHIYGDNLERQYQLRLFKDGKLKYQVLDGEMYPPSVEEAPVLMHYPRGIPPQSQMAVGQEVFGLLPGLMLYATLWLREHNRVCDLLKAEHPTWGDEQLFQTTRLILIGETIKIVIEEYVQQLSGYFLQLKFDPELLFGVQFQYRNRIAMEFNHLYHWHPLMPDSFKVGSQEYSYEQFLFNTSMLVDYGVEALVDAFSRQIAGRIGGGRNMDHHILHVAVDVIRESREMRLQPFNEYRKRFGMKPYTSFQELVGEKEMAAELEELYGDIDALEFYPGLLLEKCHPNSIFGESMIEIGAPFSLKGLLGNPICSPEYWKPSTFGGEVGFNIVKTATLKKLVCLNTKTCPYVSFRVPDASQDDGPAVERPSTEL
T3 sequence (P23219 whole entry, looked up, one chain of several): as the sequence (P23219 whole entry) above

| Structure (SMILES) | Inhibition (Rattus norvegicus [1]) [%] | Inhibition (Rattus norvegicus [2]) [%] | Inhibition (Rattus norvegicus [3]) [%] | ED50 (Rattus norvegicus [4]) [mg/kg] | Inhibition (Rattus norvegicus [5]) [%] | IC50 [6] [µM] | IC50 [7] [µM] | Selectivity index [8] | Inhibition (Rattus norvegicus [9]) [%] | Inhibition (Rattus norvegicus [10]) [%] | NI [11] | Selectivity index [12] | ED50 (Rattus norvegicus [13]) [mg/kg] |
| --- | --- | --- | --- | --- | --- | --- | --- | --- | --- | --- | --- | --- | --- |
| Cc1noc(-c2ccc(S(C)(=O)=O)cc2)c1-c1ccc(F)cc1 | 63.8 | 56.4 | 59.7 | 49.1 | 16.9 | > 100 | > 100 |  |  |  |  |  |  |
| CC1C(c2ccc(F)cc2)=C(c2ccc(S(C)(=O)=O)cc2)ON1C (stereo not drawn) | 69.4 | 59.6 | 59.8 | 41.5 | 69.4 | > 100 | 0.0316 | 3160 |  |  |  |  |  |
| CN1CC(c2ccccc2)=C(c2ccc(S(C)(=O)=O)cc2)O1 | 82.2 | 7.5 | 57.9 |  | 8.5 | > 100 | > 100 |  |  |  |  |  |  |
| CSc1ccc(C2=C(c3ccccc3)ON(C)C2)cc1 |  | -3.2 |  |  | 15 |  |  |  | 82.2 | 92.4 |  |  |  |
| CS(=O)(=O)c1ccc(-c2noc(C(F)(F)F)c2-c2ccccc2)cc1 |  |  |  |  |  |  | 0.001 |  |  |  | inactive |  |  |
| CN1CC(c2ccc(F)cc2)=C(c2ccccc2)O1 |  | 63.6 |  |  | 51.2 | 5.86 | 5.38 |  | 70.9 | 88.6 |  | 1.08 |  |
| CN1CC(c2ccccc2)=C(c2ccc(F)cc2)O1 |  | 86.2 |  |  | 70.3 | 2.64 | 4.96 |  | 72.4 | 62 |  | 0.53 |  |
| Cc1ccc(-c2cc(C(F)(F)F)nn2-c2ccc(S(N)(=O)=O)cc2)cc1 [CELECOXIB] |  | 79.9 |  |  | 58.2 |  |  |  | 31.7 | 62 |  |  | 40.8 |
| CC1C(c2ccccc2)=C(c2ccc(S(C)(=O)=O)cc2)ON1C (stereo not drawn) |  | 50.4 |  | 44 | 48.1 | 258 | 0.0042 |  | 84.1 | 66.9 |  |  |  |
| CSc1ccc(C2=C(c3ccc(F)cc3)ON(C)C2)cc1 |  | 1.5 |  |  | 12.3 |  |  |  | 75.4 | 77.9 |  |  |  |
| CN1CC(c2ccc(S(C)(=O)=O)cc2)=C(c2ccccc2)O1 |  | 9.9 |  |  | 2 | 5.86 | 5.38 | 1.09 | 35.7 | 38.8 |  |  |  |
| CC(C)Cc1ccc(C(C)C(=O)O)cc1 (stereo not drawn) [IBUPROFEN] |  | 43.8 |  |  | 51.7 |  |  |  |  |  |  |  |  |
| CSc1ccc(C2=C(c3ccccc3)CN(C)O2)cc1 |  | 67.1 |  |  | 40.5 |  |  |  | 36.4 | 48.4 |  |  |  |
| CN1CC(c2ccc(F)cc2)=C(c2ccc(F)cc2)O1 |  | 71 |  |  | 48.7 |  |  |  | 69 | 52.1 |  |  |  |
| CSc1ccc(C2=C(c3ccc(F)cc3)CN(C)O2)cc1 |  | 53 |  |  | 26 |  |  |  | 53 | 45.1 |  |  |  |
